Among the data in ChEMBL document CHEMBL1125314, “Synthesis and evaluation of 2-pyridinone derivatives as HIV-1 specific reverse transcriptase inhibitors. 1. Phthalimidoalkyl and -alkylamino analogues” (J Med Chem, 1992) are IC50 and k obs values, retold here.

The target of data set [1] is Human immunodeficiency virus type 1 reverse transcriptase (Human immunodeficiency virus 1, UniProt Q72547). Briefly: Inhibition of HIV-1 reverse transcriptase.
Data set [2] is described as follows: The compound was tested for hydrolysis rate at pH 7. As to conditions: buffer. The format is ADME. Put shortly:
(§1)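 Aqueous hydrolysis of the (aminomethyl)phthalimides followed at pH 7, 8.2 (the pH used for the RT enzyme measurements) and 9.0. Results are expressed as the observed rate constant k_obs in units of 10⁻³ min⁻¹.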

The nature of data set [3]: The compound was tested for hydrolysis rate at pH 8.2. Type of data set: ADME. As to conditions: buffer. The method, boiled down:
as §1

Data set [4] is described as follows: The compound was tested for hydrolysis rate at pH 9. To be noted: buffer. The format is ADME. The method, boiled down: as §1

For orientation: IC50 means the point on the concentration scale where inhibition reaches its midpoint. A low value points to greater potency. On to `CCc1cc(CN2C(=O)c3ccccc3C2=O)c(=O)[nH]c1C`, for which the IC50 in data set [1] was determined as 26.5 µM. In the case of `O=C1c2ccccc2C(=O)N1CNc1cccnc1O`, the results for the k obs in data set [2], in data set [3] and in data set [4] were 0.00085 min⁻¹, 0.0039 min⁻¹ and 0.02417 min⁻¹, respectively. In data set [1], this compound displayed a 50% inhibitory concentration (IC50) of 1.66 µM.

The compound `CCc1cc(C(O)CN2C(=O)c3ccccc3C2=O)c(O)nc1C` (stereo not given) yielded a half-inhibitory concentration (IC50) in data set [1] greater than 300 µM. Take `CCc1nc(O)c(NCN2C(=O)c3ccccc3C2=O)cc1C`: the k obs in data set [2] was 0.00722 min⁻¹; in data set [3], 0.01001 min⁻¹; in data set [4] it was 0.03627 min⁻¹. In addition, the half-maximal inhibitory concentration (IC50) in data set [1] was 0.887 µM. In turn, `O=C1c2ccccc2C(=O)N1CCc1cccnc1O` returned a half-maximal inhibitory concentration (IC50) in data set [1] greater than 300 µM. Same read-out and setting: in the case of `CCC1=C(C)NC(OC)C(CCCN2C(=O)c3ccccc3C2=O)=C1` (stereo not given) it was greater than 300 µM.

In data set [1], `CCc1cc(NCCN2C(=O)c3ccccc3C2=O)c(=O)[nH]c1C` showed a half-maximal inhibitory concentration (IC50) of 45 µM. Take `O=C1c2ccccc2C(=O)N1CNc1cc2c(nc1O)CCCC2`: the k obs in data set [2] was determined as 0.00777 min⁻¹; in data set [3], 0.013 min⁻¹; in data set [4], 0.03678 min⁻¹. The IC50 in data set [1] came to 3.7 µM.

With `CCc1cc(NCN2C(=O)c3ccccc3C2=O)c(O)nc1C`, the k obs amounted to 0.00624 min⁻¹ in data set [2], 0.0101 min⁻¹ in data set [3] and 0.0243 min⁻¹ in data set [4]. As to `CCCc1cc(NCN2C(=O)c3ccccc3C2=O)c(=O)[nH]c1C`, the IC50 in data set [1] is 0.058 µM.

The compound `Cc1cc(NCN2C(=O)c3ccccc3C2=O)c(O)nc1C` displayed a 50% inhibitory concentration (IC50) in data set [1] of 0.218 µM.

On to `CCC1=C(C)NC(OC)C(C(O)CN2C(=O)c3ccccc3C2=O)=C1` (stereo not given), for which the half-inhibitory concentration (IC50) in data set [1] is greater than 300 µM. In the case of `Cc1ccc(NCN2C(=O)c3ccccc3C2=O)c(=O)[nH]1`, the results for the k obs in data set [2], in data set [3] and in data set [4] were 0.00424 min⁻¹, 0.0073 min⁻¹ and 0.027 min⁻¹, respectively. This compound returned an IC50 in data set [1] of 8.1 µM. Turning to `CCC1=C(C)NC(OC)C(CCN2C(=O)c3ccccc3C2=O)=C1` (stereo not given), in data set [1], the half-maximal inhibitory concentration (IC50) stood at 6.2 µM.

Regarding `CCc1cc(NCCCN2C(=O)c3ccccc3C2=O)c(=O)[nH]c1C`, in data set [1], the concentration for half-maximal inhibition (IC50) was found to be 190 µM. Still for that read-out and setting: the value for `CCCCc1cc(NCN2C(=O)c3ccccc3C2=O)c(O)nc1C` was 0.128 µM.

As for `CCC1=C(C)NC(OC)C(C(=O)CN2C(=O)c3ccccc3C2=O)=C1` (stereo not given), the IC50 in data set [1] is greater than 300 µM. In turn, `CCc1cc(/C=C/N2C(=O)c3ccccc3C2=O)c(=O)[nH]c1C` returned an IC50 in data set [1] of 54 µM. On the same count and under the same terms, in the case of `CCc1cc(C(=O)CN2C(=O)c3ccccc3C2=O)c(=O)[nH]c1C` it was greater than 300 µM; in that of `CCC1=C(C)NC(OC)C(CN2C(=O)c3ccccc3C2=O)=C1` (stereo not given), 16 µM; in that of `CCc1cc(CCCN2C(=O)c3ccccc3C2=O)c(O)nc1C`, 210 µM.
